The test system of data set [1] is Pseudomonas aeruginosa. The data set is described as follows: Antibacterial activity against Pseudomonas aeruginosa ATCC 27853 by microdilution method. Type of data set: functional. The method, boiled down: (§1)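 Liquid-medium broth microdilution. Strains kept at -70 °C in glycerol Mueller-Hinton broth; fresh subcultures used for each run. Final inoculum (1-5) × 10^5 cfu/mL. MIC taken as the lowest concentration preventing visible growth. MBC taken as the concentration killing ≥99.9% of the initial inoculum, confirmed by subculturing dilutions onto TSA agar at 30 °C for 18-24 h.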
Background: Broth dilution looks for growth in wells or tubes with falling amounts of substance.

For data set [2], the system named is Staphylococcus epidermidis. The data set can be described thus: Antibacterial activity against Staphylococcus epidermidis NCIMB 8853 by microdilution method. Type of data set: functional. Put shortly: as §1
The subject of data set [3] is Staphylococcus aureus. The data set can be described thus: Antibacterial activity against Staphylococcus aureus ATCC 29213 by microdilution method. The data set is classed as functional. Put shortly: as §1
Data set [4] concerns Micrococcus luteus. The data set can be described thus: Antibacterial activity against sMicrococcus luteus NCIMB 8166 by microdilution method. The data set is classed as functional. Put shortly:
as §1

For data set [5], the system named is Escherichia coli. The data set is described as follows: Antibacterial activity against sEscherichia coli ATCC 35218 by microdilution method. Type of data set: functional. Put shortly:
as §1

Data set [6] can be described thus: Toxicity against Artemia salina. Particulars: in vivo, read-out: ED50 (the source's name). Type of data set: organism-based. Put shortly:
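Brine shrimp lethality bioassay; the endpoint is death, reported as ED50 in µM.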

Results on eight compounds are retold here after ChEMBL document CHEMBL1158066, “Phytochemical constituents from Salsola tetrandra” (J Nat Prod, 2006).

Values after ≈ are worked out from the molar mass of the structure shown.

On to `COc1cc(/C=C/C(=O)NC[C@@H](O)c2ccc(O)cc2)ccc1O`, for which the minimum inhibitory concentration (MIC) was over 700 µg/mL in data set [1]; 600 µg/mL (≈ 1820 µM) in data set [2]; 200 µg/mL (≈ 607 µM) in data set [3]; 400 µg/mL (≈ 1210 µM) in data set [4]; 400 µg/mL (≈ 1210 µM) in data set [5]. The minimal bactericidal concentration (MBC) in data set [2] was over 700 µg/mL; in data set [3] it was 600 µg/mL (≈ 1820 µM); in data set [4], 700 µg/mL (≈ 2130 µM); in data set [5], 700 µg/mL (≈ 2130 µM).
Consider `CCCCCC(O)C(O)/C=C/C(O)CCCCCCCC(=O)O` (centres undefined), for which the minimum inhibitory concentration (MIC) in data set [1] is over 700 µg/mL; in data set [2] it was 600 µg/mL (≈ 1820 µM); in data set [3], 500 µg/mL (≈ 1510 µM); in data set [4], 400 µg/mL (≈ 1210 µM); in data set [5], over 700 µg/mL. Moreover, the MBC was over 700 µg/mL in data set [2], over 700 µg/mL in data set [3] and 500 µg/mL (≈ 1510 µM) in data set [4].
On to `COc1cc(O[C@@H]2O[C@H](CO)[C@@H](O)[C@H](O)[C@H]2O)cc(OC)c1OC`, for which the LC50 in data set [6] is 28.9 µM. In addition, the MIC in data set [1] was over 700 µg/mL; in data set [2], 600 µg/mL (≈ 1730 µM); in data set [3], 700 µg/mL (≈ 2020 µM); in data set [4], 500 µg/mL (≈ 1440 µM); in data set [5] it was over 700 µg/mL. Moreover, the MBC in data set [2], in data set [3] and in data set [4] was over 700 µg/mL each time.
With `C=C[C@](C)(CC/C=C(\C)CO)O[C@@H]1O[C@H](CO)[C@@H](O)[C@H](O)[C@H]1O`, in data set [6], the LC50 amounted to 21.8 µM. In addition, the MIC was over 700 µg/mL in data set [1]; 700 µg/mL (≈ 2110 µM) in data set [2]; 700 µg/mL (≈ 2110 µM) in data set [3]; 600 µg/mL (≈ 1810 µM) in data set [4]; over 700 µg/mL in data set [5]. For the same compound, the minimum bactericidal concentration (MBC) in data set [2], in data set [3] and in data set [4] was over 700 µg/mL in each case.
With `CC/C=C\CC(O)C(O)/C=C/C(O)CCCCCCCC(=O)O` (centres undefined), the MIC was over 700 µg/mL in data set [1]; 600 µg/mL (≈ 1830 µM) in data set [2]; 500 µg/mL (≈ 1520 µM) in data set [3]; 400 µg/mL (≈ 1220 µM) in data set [4]; over 700 µg/mL in data set [5]. The MBC in data set [2] is over 700 µg/mL; in data set [3], over 700 µg/mL; in data set [4], 500 µg/mL (≈ 1520 µM).
As to `CC(=O)/C=C/[C@@]12O[C@]1(C)C[C@@H](O)[C@H](O[C@@H]1O[C@H](CO)[C@@H](O)[C@H](O)[C@H]1O)C2(C)C`, the LC50 in data set [6] came to 10.9 µM. For the same compound, the MIC in data set [1] was over 700 µg/mL; in data set [2], 600 µg/mL (≈ 1490 µM); in data set [3] it was 700 µg/mL (≈ 1740 µM); in data set [4] it was 500 µg/mL (≈ 1240 µM); in data set [5], over 700 µg/mL. The minimum bactericidal concentration (MBC) in data set [2], in data set [3] and in data set [4] was over 700 µg/mL each time.
Turning to `COc1cc(/C=C/C(=O)NCCc2ccc(O)cc2)ccc1O` [N-TRANS-FERULOYL TYRAMINE], the MIC is over 700 µg/mL in data set [1]; over 700 µg/mL in data set [2]; 500 µg/mL (≈ 1600 µM) in data set [3]; 500 µg/mL (≈ 1600 µM) in data set [4]; over 700 µg/mL in data set [5]. Moreover, the minimal bactericidal concentration (MBC) in data set [3] and in data set [4] was over 700 µg/mL throughout.
For `N#C[C@H](O[C@@H]1O[C@H](CO)[C@@H](O)[C@H](O)[C@H]1O)c1ccc(O)cc1` [TAXIPHYLLIN], the LC50 in data set [6] amounted to 0.96 µM. Also, the minimum inhibitory concentration (MIC) in data set [1] is over 700 µg/mL; in data set [2] it was 500 µg/mL (≈ 1610 µM); in data set [3] it was 400 µg/mL (≈ 1280 µM); in data set [4], 200 µg/mL (≈ 642 µM); in data set [5] it was 600 µg/mL (≈ 1930 µM). Further, the MBC is over 700 µg/mL in data set [2], 700 µg/mL (≈ 2250 µM) in data set [3], 500 µg/mL (≈ 1610 µM) in data set [4] and over 700 µg/mL in data set [5].

In general, MIC refers to the least concentration at which growth counts as inhibited. As usually defined, the MBC is the lowest tested concentration that kills the bacteria rather than only halting them. The low end stands for greater bactericidal potency, the high end for weaker bactericidal potency.
